Test results taken from ChEMBL document CHEMBL1649288, “Fmt bypass in Pseudomonas aeruginosa causes induction of MexXY efflux pump expression” (2009).
≈ marks a conversion by molar mass, not a printed value.

Experiments:
Type in all cases: functional
Pseudomonas aeruginosa [1] = test: Antibacterial activity against wild type Pseudomonas aeruginosa PAO1 NB52019 by broth microdilution method
Method in brief: (§1)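 Broth microdilution following standard CLSI guidelines. P. aeruginosa strains were routinely cultured at 37°C in Mueller-Hinton or Luria broth. Where plasmids required selection, media carried gentamicin or tetracycline (100 μg/ml) or carbenicillin (100 μg/ml).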

Pseudomonas aeruginosa [2] = test: Antibacterial activity against Pseudomonas aeruginosa PAO1 NB52021 expressing mexB by broth microdilution method
Method in brief: (§2)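 Broth microdilution MICs run per standard CLSI guidelines; P. aeruginosa strains routinely grown at 37°C in Mueller-Hinton or Luria medium.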

Pseudomonas aeruginosa [3] = test: Antibacterial activity against Pseudomonas aeruginosa PAO1 NB52022 expressing mexX by broth microdilution method; method in brief: as §1
Pseudomonas aeruginosa [4] = test: Antibacterial activity against Pseudomonas aeruginosa PAO1 NB52023 expressing mexB and mexX by broth microdilution method; method in brief: as §2
Pseudomonas aeruginosa [5] = test: Antibacterial activity against Pseudomonas aeruginosa PAO1 NB52020 expressing mexAB-oprM by broth microdilution method; method in brief: as §1
Pseudomonas aeruginosa [6] = test: Antibacterial activity against Pseudomonas aeruginosa PAO1 CDS1 expressing 14-bp deleted nfxB at base 92 by broth microdilution method; method in brief: as §2
Pseudomonas aeruginosa [7] = test: Antibacterial activity against Pseudomonas aeruginosa PAO1 CDS6 expressing nfxB A115C, T39P mutant by broth microdilution method; method in brief: as §1
Pseudomonas aeruginosa [8] = test: Antibacterial activity against Pseudomonas aeruginosa PAO1 CDS28 expressing 16-bp deleted fmt at position 833 by broth microdilution method; method in brief: as §2
Pseudomonas aeruginosa [9] = test: Antibacterial activity against Pseudomonas aeruginosa PAO1 CDS28 harboring pSW1 by broth microdilution method; method in brief: as §1
Pseudomonas aeruginosa [10] = test: Antibacterial activity against Pseudomonas aeruginosa PAO1 CDS13 expressing mexAB-oprM fmt C127T, R43C mutant by broth microdilution method; method in brief: as §1
Pseudomonas aeruginosa [11] = test: Antibacterial activity against Pseudomonas aeruginosa PAO1 CDS13 harboring pSW1 by broth microdilution method; method in brief: as §1
Pseudomonas aeruginosa [12] = test: Antibacterial activity against Pseudomonas aeruginosa PAO1 CDR1 expressing fmt::aacC1 by broth microdilution method; method in brief: as §2
Pseudomonas aeruginosa [13] = test: Antibacterial activity against Pseudomonas aeruginosa PAO1 CDR2 expressing mexAB-oprM and fmt::aacC1 by broth microdilution method; method in brief: as §2
Pseudomonas aeruginosa [14] = test: Antibacterial activity against Pseudomonas aeruginosa PAO1 CDS30 expressing folD G493T, V165R mutant by broth microdilution method; method in brief: as §1
Pseudomonas aeruginosa [15] = test: Antibacterial activity against Pseudomonas aeruginosa PAO1 CDS30 harboring pRC5 by broth microdilution method; method in brief: as §1
Pseudomonas aeruginosa [16] = test: Antibacterial activity against Pseudomonas aeruginosa PAO1 CDS22 expressing mexAB-oprM folD A424C, T142P mutant by broth microdilution method; method in brief: as §1
Pseudomonas aeruginosa [17] = test: Antibacterial activity against Pseudomonas aeruginosa PAO1 CDS22 harboring pRC5 by broth microdilution method; method in brief: as §1
Pseudomonas aeruginosa [18] = test: Induction of mexY (PA2018) gene expression in wild type Pseudomonas aeruginosa PAO1 NB52019 at 12 ug/ml relative to control
Method in brief: (§3)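 Duplicate P. aeruginosa NB52019 cultures were diluted 1:100 from overnight into 30 ml Luria broth with or without 12 μg/ml drug, shaken at 180 rpm at 37°C to OD600 0.8, and harvested at 15,000 × g for 10 min. Total RNA was purified with a 40-min on-column DNase I step for transcriptional profiling, and treated cultures were compared with untreated ones.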

Pseudomonas aeruginosa [19] = test: Induction of mexX (PA2019) gene expression in wild type Pseudomonas aeruginosa PAO1 NB52019 at 12 ug/ml relative to control; method in brief: as §3
Pseudomonas aeruginosa [20] = test: Induction of mexZ (PA2020) gene expression in wild type Pseudomonas aeruginosa PAO1 NB52019 at 12 ug/ml relative to control; method in brief: as §3
Pseudomonas aeruginosa [21] = test: Induction of […] (PA5471) gene expression in wild type Pseudomonas aeruginosa PAO1 NB52019 at 12 ug/ml relative to control; method in brief: as §3
Pseudomonas aeruginosa [22] = test: Induction of oprM (PA0427) gene expression in wild type Pseudomonas aeruginosa PAO1 NB52019 at 12 ug/ml relative to control; method in brief: as §3

SMILES: CCCC[C@H](CN(O)C=O)C(=O)N1CCC[C@H]1C(=O)Nc1ccc(F)c[n+]1[O-]
- MIC (Pseudomonas aeruginosa [1]): 128 µg/mL (≈ 323 µM)
- MIC (Pseudomonas aeruginosa [2]): 64 µg/mL (≈ 161 µM)
- MIC (Pseudomonas aeruginosa [3]): 128 µg/mL (≈ 323 µM)
- MIC (Pseudomonas aeruginosa [4]): 8 µg/mL (≈ 20.2 µM)
- MIC (Pseudomonas aeruginosa [5]): 4 µg/mL (≈ 10.1 µM)
- MIC (Pseudomonas aeruginosa [6]): > 128 µg/mL
- MIC (Pseudomonas aeruginosa [7]): > 128 µg/mL
- MIC (Pseudomonas aeruginosa [8]): > 1020 µg/mL
- MIC (Pseudomonas aeruginosa [9]): 128 µg/mL (≈ 323 µM)
- MIC (Pseudomonas aeruginosa [10]): > 128 µg/mL
- MIC (Pseudomonas aeruginosa [11]): 4 µg/mL (≈ 10.1 µM)
- MIC (Pseudomonas aeruginosa [12]): > 1020 µg/mL
- MIC (Pseudomonas aeruginosa [13]): > 1020 µg/mL
- MIC (Pseudomonas aeruginosa [14]): > 1020 µg/mL
- MIC (Pseudomonas aeruginosa [15]): 128 µg/mL (≈ 323 µM)
- MIC (Pseudomonas aeruginosa [16]): > 128 µg/mL
- MIC (Pseudomonas aeruginosa [17]): 4 µg/mL (≈ 10.1 µM)
- fold change (FC) (Pseudomonas aeruginosa [18]): 11.7
- fold change (FC) (Pseudomonas aeruginosa [19]): 11.3
- fold change (FC) (Pseudomonas aeruginosa [20]): 4.8
- fold change (FC) (Pseudomonas aeruginosa [21]): 3.1
- fold change (FC) (Pseudomonas aeruginosa [22]): 0.78
